High-throughput results as filed in PubChem.
Sampled rows, rich in hits. Any-hit rate of the full collection: about 8.2%.
HePTP inh: blocks human HePTP tyrosine phosphatase. P35236. recombinant HePTP phosphatase activity, OD absorbance. inhibition, % at 20 µM. hit rate 0.64% among 110,000. AID 521; in the data active = inhibition above about 50%;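 also: plate controls were vehicle for no effect and reference inhibitor for full effect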
RORa activator: activators of human nuclear receptor RORA; P35398; CHO-K1 Gal4-RORA LBD luciferase reporter, luminescence; percent increase over mock-subtracted basal signal; activation, % at 10 µM; hit rate 1.5% among 65,000; AID 560;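 active = activation above the mean of all tested compounds plus 3 SD, cut at about 49% in these data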;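 also: 0% = DMSO-treated RORA cells and 100% = added signal equal to DMSO minus mock-transfected cells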
Target sequence (P35398 whole entry, looked up, the tested form may be a part): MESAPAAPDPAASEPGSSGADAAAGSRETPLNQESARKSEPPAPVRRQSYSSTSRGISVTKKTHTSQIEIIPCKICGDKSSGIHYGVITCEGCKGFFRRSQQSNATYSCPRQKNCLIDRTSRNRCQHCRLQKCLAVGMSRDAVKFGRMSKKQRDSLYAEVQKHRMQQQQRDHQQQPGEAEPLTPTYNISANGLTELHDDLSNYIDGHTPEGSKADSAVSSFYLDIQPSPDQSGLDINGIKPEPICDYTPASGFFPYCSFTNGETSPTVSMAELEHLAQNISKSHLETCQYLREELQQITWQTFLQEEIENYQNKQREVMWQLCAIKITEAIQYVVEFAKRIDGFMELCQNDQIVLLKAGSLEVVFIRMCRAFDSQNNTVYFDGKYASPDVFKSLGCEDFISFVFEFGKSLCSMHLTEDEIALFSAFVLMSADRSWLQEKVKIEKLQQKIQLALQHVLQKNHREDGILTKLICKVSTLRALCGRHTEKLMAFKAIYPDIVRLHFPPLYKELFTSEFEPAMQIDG
M1 antagonist: M1 muscarinic receptor (rat) antagonism | CHO-M1 cells, Fluo-4 calcium, ACh EC80 antagonist mode; stronger effect = lower value | B-score at 10 µM | AID 628 | hit rate 3.4% among 64,000 | P08482;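 active = calcium fluorescence response, raw or row-and-column corrected B-score, differing from the plate sample mean either way at a set confidence level, mostly lower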
SF1 activator: activates the human nuclear receptor SF-1; Q13285; CHO-K1 Gal4-SF-1 LBD luciferase reporter; % increase over DMSO SF-1-specific signal; activation, % at 10 µM; hit rate 1.9% among 65,000;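 active = activation above the mean activation of all tested compounds plus 3 SD, cut at about 50% in these data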
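Material: Gal4–SF-1 LBD one-hybrid luciferase reporter in CHO-K1 cells | Amount: 4,000 cells per well | Compound dosing: 10 µM single point, 1% DMSO | Schedule: 20 h compound treatment, 37 °C | Measured by: SteadyLite luciferase luminescence | Evaluation: Percent activation versus DMSO | Control set: DMSO-treated SF-1-transfected cells as negative, DMSO-treated mock-transfected cells lacking SF-1 as background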
M1 ag: activates the M1 muscarinic receptor. CHO-M1 cells, Fluo-4 calcium fluorescence, agonist mode; stronger effect = higher value. B-score at 10 µM. hit rate 3% among 64,000. AID 626;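 active = fluorescence rise, raw or as B-score row- and column-corrected plate score, outside the 99.7% band of its plate's samples, either direction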
D1 mod: D1 dopamine receptor (human) allosteric modulation; HEK293 D1, CRE-luciferase, dopamine EC30 potentiation; actives deviate in either direction; hit rate 5.9% among 58,000; B-score at 10 µM;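 active = luminescence count or its row- and column-corrected plate score outside the 99.7% band of the plate's sample wells, on either side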
D1 PAM confirm: confirmation of human D1 dopamine receptor allosteric modulators. shares compounds with D1 mod. HEK293 D1 CRE-luciferase, dopamine EC30 potentiation; stronger effect = higher value. luminescence at 10 µM. hit rate 88% among 2,200;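 active = luminescence in either of two replicates above the same-plate mean plus 3 SD of the low-dose dopamine control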
D1 no dopamine: secondary test of D1 modulators: activity without dopamine | hit rate 0.8% among 1,900 | luminescence at 10 µM | HEK293 D1 CRE-luciferase, luminescence, no dopamine; stronger effect = higher value | shares compounds with D1 mod; in the data active = luminescence above about 3900
Isoprot counter: isoproterenol response counter-screen activity for D1 modulators | shares compounds with D1 mod | HEK293 D1 CRE-luciferase, isoproterenol EC30 counter-screen | calls only at 10 µM | hit rate 63% among 2,200 | AID 647;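 active = luminescence in either replicate above plate mean of wells with a partly effective reference agonist dose plus 3 SD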;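 also: isoproterenol raises cAMP through native beta-adrenoceptor Gs so signal bypasses D1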
The depositor's hits bear a star; i = inactive; x = no result given; + = active, no number.

SMILES | HePTP inh | RORa activator | M1 antagonist | SF1 activator | M1 ag | D1 mod | D1 PAM confirm | D1 no dopamine | Isoprot counter
COc1ccc(OCC(=O)Nc2ccccc2CO)cc1 | -5 | x | x | x | x | x | x | x | x
Cc1ccc(Cn2c(=O)n(Cc3ccco3)c(=O)c3ccccc32)cc1 | 3 | 9 | 1.1 | 1 | 0.019 | 12* | 15080* | 1628 | +
COc1ccc(N2CCN(C(=O)c3ccc(NS(=O)(=O)c4ccccc4)cc3)CC2)cc1 | 8 | 20 | 0 | 15 | -0.17 | -0.55 | x | x | x
COc1ccc(CN(C2CCCC2)S(=O)(=O)c2ccc(-n3cnnn3)cc2)cc1OC | 7 | -10 | -0.3 | -6 | -2.6 | 5.5* | 10040* | 1604 | i
CCOC(=O)Cc1[nH]nc2c1C(c1cccc(OC)c1OC)C(C#N)=C(N)O2 (stereo not drawn) | 8 | 2 | 0.88 | 9 | -0.00046 | 6.3* | 7976* | 1640 | i
COC(C)(C)c1cc(C(C)(C)C)nc(N)n1 | 1 | -4 | 0.32 | -14 | -0.12 | 3.1* | 10892* | x | +
COc1ccc(NC(=O)N2CCCC2C(=O)Nc2ccc(C)cc2)cc1 (stereo not drawn) | 8 | 7 | 0.77 | -4 | 0.82 | -0.19 | x | x | x
O=C(NC1CCCCCC1)c1cccc(Cl)c1 | -5 | x | x | x | x | x | x | x | x
CC(=O)N1CCN(c2ccc(NC(=O)c3ccc4c(c3)OCCO4)cc2)CC1 | -3 | 6 | -0.8 | 23 | 0.37 | -0.4 | x | x | x
COCc1cc(CN2CCCC2)c(O)c2ncccc12 | -6 | -44 | -0.42 | -50 | -1.2 | -1.2 | x | x | x
Cc1ccc(C(=O)Nc2cccc(O)c2)cc1S(=O)(=O)N1CCCCC1 | 2 | x | x | x | x | x | x | x | x
C=CCNc1sc(C(=O)c2cccs2)c(N)c1C#N | 5 | 10 | x | 8 | x | 16* | 22248* | 1616 | +
C=CCn1c(SCc2nc3c(c(=O)[nH]c(=O)n3CCCC)n2CCC)nnc1-c1ccccc1 | -1 | -13 | -0.23 | -8 | 1.3 | 3.8* | 9252* | 1692 | i
COc1ccccc1NC(=O)Cn1nc(C(F)(F)F)c2c1CCCC2 | 18 | -13 | x | -9 | x | 0.31 | x | x | x
COc1ccc(-c2noc(CN3CCN(c4ccccc4)CC3)n2)cc1 | -1 | -22 | 0.56 | -9 | -1 | -0.32 | x | x | x
O=c1c2ccccc2nc(SCc2cn3ccsc3n2)n1-c1ccc(F)cc1 | 8 | -17 | 0.72 | 6 | -0.49 | 8.2* | 10696* | 1584 | +
CCC1(CC)Cc2ccccc2-c2nc(CN3CCOCC3)[nH]c(=O)c21 | -5 | 6 | -0.1 | 1 | 0.43 | 18* | 22860* | 1804 | +
CC(CSc1nc2ccccc2s1)Cn1c(N2CCCC2)nc2c1c(=O)[nH]c(=O)n2C (stereo not drawn) | 3 | -13 | 0.57 | 3 | 0.017 | 2.5* | 13288* | x | +
CCCn1c(SCC(=O)Nc2sc(C)c(C)c2C(=O)OCC)nc2c1c(=O)n(C)c(=O)n2C | 9 | -1 | 0.043 | 6 | -0.083 | 6.5* | 8860* | 1644 | i
C=CCN1CN(S(=O)(=O)c2cccs2)c2nc3ccccc3nc21 | 4 | 16 | 0.04 | -2 | -0.68 | 6* | 14144* | 1432 | +
COc1ccc(N2C(=O)C3CCCN3C2c2ccccc2)cc1Cl (stereo not drawn) | -11 | -3 | 0.42 | 6 | 0.82 | 2.8* | 5744* | 1680 | i
O=C(CC1SC(=NC2CCCCC2)NC1=O)Nc1ccccc1 (stereo not drawn) | 6 | -21 | 0.71 | 12 | -0.54 | 2.6* | 6104* | 1644 | i
COc1c(S(=O)(=O)N2CCCC2)ccc(Cl)c1Cl | 7 | 5 | -0.0054 | -5 | 0.026 | 5.4* | 10616* | 1728 | +
C=CCn1c(N)c(C(=O)OC(C)(C)C)c2nc3ccccc3nc21 | 6 | 6 | -0.26 | 4 | 1.2 | 4.7 | x | x | x
Oc1ccc(-c2nc(-c3ccc(O)c(O)c3)cs2)cc1 | 9 | 39 | x | 28 | x | 6.7* | 7572* | 2480 | +
SMILES | HePTP inh | RORa activator | M1 antagonist | SF1 activator | M1 ag | D1 mod | D1 PAM confirm | D1 no dopamine | Isoprot counter
N#Cc1c(-c2ccccc2)cc(C2CC2)nc1N | -2 | 3 | 0.13 | -5 | 0.44 | 25* | 29052* | 1688 | +
O=c1c(F)cn(C2CCCO2)c(=O)n1Cc1c(F)cccc1Cl (stereo not drawn) | 1 | 11 | 0.00092 | 0 | -0.015 | 6.2* | 8312* | 1800 | +
Cc1ccccc1C(=O)Nc1sc2c(c1C(=O)N1CCN(C)CC1)CCCC2 | 7 | x | x | x | x | x | x | x | x
O=c1c2ccccc2sc2nc(C3CCCCC3)n(Cc3ccco3)c(=O)c12 | 10 | 10 | 1.1 | -4 | 0.23 | 3.3 | x | x | x
Cc1nc(N2CCC(C(N)=O)CC2)c2nnn(Cc3ccccc3)c2n1 | 4 | 14 | 0.21 | -8 | 0.00021 | 3.2* | 6740* | 1504 | i
Cc1cc2c(cc(C(=O)O)n2C)s1 | -2 | -4 | -0.3 | 10 | -1.4 | 0.19 | x | x | x
CCSc1sccc1C1C(C#N)=C(N)N(c2cccnc2)C2=C1C(=O)CCC2 (stereo not drawn) | 10 | 15 | 0.011 | 1 | -0.28 | 0.057 | x | x | x
COC(=O)C1=C(N)Oc2cc(C)n(CCc3ccccc3)c(=O)c2C1c1cccnc1 (stereo not drawn) | 2 | -5 | -0.37 | 0 | -0.49 | -1.5 | x | x | x
Cc1sc2nc(C3CC3)nc(NCCNS(C)(=O)=O)c2c1C | 7 | -9 | 0.21 | 7 | 0.0089 | 6.5* | 10452* | 1764 | i
COc1ccc(N2C(=O)CC(N3CCC(O)(c4cccc(C(F)(F)F)c4)CC3)C2=O)cc1 (stereo not drawn) | 19 | -20 | -0.042 | -16 | -0.88 | -0.48 | x | x | x
COc1cccc(Cn2nnc(C(=O)NCc3ccc(F)cc3)c2N)c1 | -8 | -19 | -0.42 | -20 | -1.4 | 1.3 | x | x | x
CCOCCOC(=O)C1=C(C)Nc2ccc(C)cc2S1 | 2 | 13 | 0.11 | -4 | -0.68 | 3.9* | 7892* | 1460 | i
Cc1cc(NC(=O)CSc2ccc3nnc(-c4cccnc4)n3n2)no1 | -12 | -3 | -0.083 | 2 | 1.3 | 0.52 | x | x | x
O=C(NCc1cccnc1)c1cc2nc3c(c(C(F)(F)F)n2n1)CCc1ccccc1-3 | -7 | x | x | x | x | x | x | x | x
Cc1nc(N2CCCCC2)c2sc(=S)n(C)c2n1 | 8 | -17 | 0.41 | -11 | 0.53 | 8.2* | 12412* | 27240* | +
CCNc1sc(C(=O)c2cccs2)c(N)c1-c1nc2ccccc2s1 | 10 | 40 | -0.044 | 9 | 0.011 | -0.003 | x | x | x
Cc1ccc(N2C(=O)CC(N(O)C3CC(=O)N(c4ccc(C)cc4)C3=O)C2=O)cc1 (stereo not drawn) | 10 | -18 | -0.023 | -13 | -0.02 | x | x | x | x
N#CC1=C(N)SC2(CCCCC2)SC1c1ccccc1 (stereo not drawn) | 8 | -4 | -2.4 | 9 | -0.2 | 3.2* | 6560* | x | +
